How the values were obtained:
Format in all cases: functional
786-0 = experiment: Growth inhibition of human 786-0 cells after 48 hrs by sulforhodamine B assay; conditions: 786-0, 48 h
Summary of the method: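 NCI 60-cell-line five-dose screen at 0.01, 0.1, 1, 10 and 100 µM final. Cells were plated at 5,000–40,000/well and grown 24 h at 37 °C, 5% CO2, then exposed to drug continuously for 48 h. Adherent cells were fixed with cold TCA (10% final) and stained with SRB; absorbance read at 515 nm. GI50 is the concentration where [(Ti-Tz)/(C-Tz)]×100 = 50, with Tz plates fixed at drug addition.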

[1] = Growth inhibition of human Hs 578T cells assessed as cell growth at 10 '-6 M after 48 hrs by sulforhodamine B assay; conditions: read-out: Activity
PC-3 = experiment: Growth inhibition of human PC3 cells assessed as cell growth at 10 '-6 M after 48 hrs by sulforhodamine B assay; conditions: PC-3, 48 h, read-out: Activity
OVCAR-5 = experiment: Growth inhibition of human OVCAR5 cells assessed as cell growth at 10 '-6 M after 48 hrs by sulforhodamine B assay; conditions: OVCAR-5, 48 h, read-out: Activity
OVCAR-4 [2] = experiment: Growth inhibition of human OVCAR4 cells assessed as cell growth at 10 '-6 M after 48 hrs by sulforhodamine B assay; conditions: OVCAR-4, 48 h, read-out: Activity
SNB-75 = experiment: Growth inhibition of human SNB75 cells assessed as growth inhibition at 10 uM after 48 hrs by sulforhodamine B assay; conditions: SNB-75, 48 h, read-out: GI
SF-539 = experiment: Growth inhibition of human SF539 cells assessed as cell growth at 10 '-6 M after 48 hrs by sulforhodamine B assay; conditions: SF-539, 48 h, read-out: Activity
SF-295 = experiment: Growth inhibition of human SF295 cells assessed as cell growth at 10 '-6 M after 48 hrs by sulforhodamine B assay; conditions: SF-295, 48 h, read-out: Activity
SW-620 = experiment: Growth inhibition of human SW620 cells assessed as cell growth at 10 '-6 M after 48 hrs by sulforhodamine B assay; conditions: SW-620, 48 h, read-out: Activity
HL-60(TB) [3] = experiment: Growth inhibition of human HL-60(TB) cells assessed as cell growth at 10 '-6 M after 48 hrs by sulforhodamine B assay; conditions: HL-60, 48 h, read-out: Activity
Summary of the method: (§1)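 Five-dose NCI protocol with final concentrations of 0.01–100 µM and drug diluted from a DMSO stock (400× the top concentration) in medium with gentamicin. Cells were pre-incubated 24 h, then exposed 48 h at 37 °C. Suspension cells were fixed with 16% final TCA, SRB-stained and read at 515 nm. Percentage growth at each level was [(Ti−Tz)/(C−Tz)]×100, or [(Ti−Tz)/Tz]×100 when Ti < Tz.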

MCF7 = experiment: Growth inhibition of human MCF7 cells assessed as cell growth at 10 '-7 M after 48 hrs by sulforhodamine B assay; conditions: MCF7, 48 h, read-out: Activity
HCT-15 = experiment: Growth inhibition of human HCT15 cells assessed as cell growth at 10 '-7 M after 48 hrs by sulforhodamine B assay; conditions: HCT-15, 48 h, read-out: Activity
K562 = experiment: Growth inhibition of human K562 cells assessed as cell growth at 10 '-8 M after 48 hrs by sulforhodamine B assay; conditions: K562, 48 h, read-out: Activity
HL-60(TB) [4] = experiment: Growth inhibition of human HL-60(TB) cells assessed as cell growth at 10 '-8 M after 48 hrs by sulforhodamine B assay; conditions: HL-60, 48 h, read-out: Activity; summary of the method: as §1
IGROV-1 = experiment: Growth inhibition of human IGROV1 cells assessed as cell growth at 10 uM after 48 hrs by sulforhodamine B assay; conditions: IGROV-1, 48 h, read-out: Activity
NCI-H23 = experiment: Growth inhibition of human NCI-H23 cells assessed as cell growth at 10 '-4 M after 48 hrs by sulforhodamine B assay; conditions: NCI-H23, 48 h, read-out: Activity
[5] = Growth inhibition of human EKVX cells assessed as cell growth at 10 '-4 M after 48 hrs by sulforhodamine B assay; conditions: read-out: Activity
MDA-MB-231 [6] = experiment: Growth inhibition of human MDA-MB-231 cells assessed as cell growth at 10 '-5 M after 48 hrs by sulforhodamine B assay; conditions: MDA-MB-231, 48 h, read-out: Activity
HOP-62 = experiment: Growth inhibition of human HOP62 cells after 48 hrs by sulforhodamine B assay; conditions: HOP-62, 48 h
Summary of the method: (§2)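 NCI 60-cell-line five-dose screen. Cells were plated at 5,000–40,000/well by doubling time and grown 24 h at 37 °C, 5% CO2. Time-zero plates were TCA-fixed. Drug from DMSO stock was tested at 0.01, 0.1, 1, 10 and 100 µM final for 48 h continuous exposure. Read-out was SRB at 515 nm. GI50 is the concentration giving 50% reduction in net protein increase versus untreated control.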

[7] = Growth inhibition of human EKVX cells after 48 hrs by sulforhodamine B assay; summary of the method: as §2
HOP-92 = experiment: Growth inhibition of human HOP92 cells assessed as cell growth at 10 '-7 M after 48 hrs by sulforhodamine B assay; conditions: HOP-92, 48 h, read-out: Activity
MDA-MB-231 [8] = experiment: Growth inhibition of human MDA-MB-231 cells assessed as cell growth at 10 '-8 M after 48 hrs by sulforhodamine B assay; conditions: MDA-MB-231, 48 h, read-out: Activity
UO-31 = experiment: Growth inhibition of human UO31 cells assessed as cell growth at 10 '-8 M after 48 hrs by sulforhodamine B assay; conditions: UO-31, 48 h, read-out: Activity
A498 = experiment: Growth inhibition of human A498 cells assessed as cell growth at 10 '-8 M after 48 hrs by sulforhodamine B assay; conditions: A498, 48 h, read-out: Activity
Summary of the method: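 Percent growth at each of the five concentrations of the 48 h continuous-exposure NCI SRB screen. Drug stocks were in DMSO at 400× the top final concentration and diluted in medium with gentamicin. Growth was calculated as [(Ti-Tz)/(C-Tz)]×100 when Ti ≥ Tz, or [(Ti-Tz)/Tz]×100 when Ti < Tz. Tz plates were fixed at drug addition; untreated wells served as control. Absorbance was read at 515 nm.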

OVCAR-4 [9] = experiment: Growth inhibition of human OVCAR4 cells assessed as cell growth at 10 '-8 M after 48 hrs by sulforhodamine B assay; conditions: OVCAR-4, 48 h, read-out: Activity
M14 = experiment: Growth inhibition of human M14 cells assessed as cell growth at 10 '-8 M after 48 hrs by sulforhodamine B assay; conditions: M14, 48 h, read-out: Activity
NCI-H522 = experiment: Growth inhibition of human NCI-H522 cells assessed as cell growth at 10 '-8 M after 48 hrs by sulforhodamine B assay; conditions: NCI-H522, 48 h, read-out: Activity
[10] = Growth inhibition of human EKVX cells assessed as cell growth at 10 '-8 M after 48 hrs by sulforhodamine B assay; conditions: read-out: Activity
[11] = read-out: LD50 (the source's name)

## Cc1nn(-c2ccc(Cl)cc2)c(=O)n1CCN1CCOCC1
786-0
  GI50: 5.75 µM
786-0; read-out: pLC50 (the source's name) (converted)
  CC50: > 100 µM
786-0; read-out: pTGI
  TGI: > 100 µM

## Cc1cc(=O)oc2cc(OCCn3c(C)nn(-c4ccc(Cl)cc4)c3=O)ccc12
[1]
  growth at 1 µM: 68%
PC-3
  growth at 1 µM: 74%
OVCAR-5
  growth at 1 µM: 89%
OVCAR-4 [2]
  growth at 1 µM: 88%
SNB-75
  inhibition of growth at 10 µM: 79.6%
SF-539
  growth at 1 µM: 88%
SF-295
  growth at 1 µM: 74%
SW-620
  growth at 1 µM: 68%
HL-60(TB) [3]
  growth at 1 µM: 91%
MCF7
  growth at 0.1 µM: 93%
HCT-15
  growth at 0.1 µM: 95%
K562
  growth at 0.01 µM: 107%
HL-60(TB) [4]
  growth at 0.01 µM: 101%
IGROV-1
  growth at 10 µM: 59.7%
NCI-H23
  growth at 100 µM: 19%
[5]
  growth at 100 µM: 55%
MDA-MB-231 [6]
  growth at 10 µM: 42%
HOP-62
  GI50: 3.05 µM
  TGI: 3.29 µM
HOP-62; [11]
  CC50: > 1 µM
[7]
  GI50: 1 µM
  TGI: > 1 µM
[7]; [11]
  CC50: > 1 µM
HOP-92
  growth at 0.1 µM: 83%
MDA-MB-231 [8]
  growth at 0.01 µM: 96%
UO-31
  growth at 0.01 µM: 86%
A498
  growth at 0.01 µM: 81%
OVCAR-4 [9]
  growth at 0.01 µM: 100%
M14
  growth at 0.01 µM: 101%
NCI-H522
  growth at 0.01 µM: 100%
[10]
  growth at 0.01 µM: 96%
